Activity calls are given as the source filed them. The rule behind the calls is not given here.
Assays:
[1] = biological target: T1, Protein cereblon/SWI/SNF-related matrix-associated actin-dependent regulator of chromatin subfamily A member 2 (Homo sapiens, UniProt P51531+Q96SW2); assay: PROTAC activity at CRBN/SMARCA2 in human NCI-H1792 cells harboring wild type SMARCA4 assessed as induction of SMARCA2 degradation incubated for 24 hrs by immunoblot analysis; type: cell-based
In short: (§1)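 H1792 (SMARCA4-WT) cells in RPMI with 10% FBS were treated with 1 nM–10 μM for 24 or 48 h. Cells were lysed in RIPA and immunoblotted for SMARCA2, SMARCA4 and β-actin. Bands were quantified and normalised to β-actin, with DMSO set at 100%. DC50 and Dmax were derived by nonlinear regression. n = 3 biological replicates.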
Target sequence in this assay (P51531 whole entry): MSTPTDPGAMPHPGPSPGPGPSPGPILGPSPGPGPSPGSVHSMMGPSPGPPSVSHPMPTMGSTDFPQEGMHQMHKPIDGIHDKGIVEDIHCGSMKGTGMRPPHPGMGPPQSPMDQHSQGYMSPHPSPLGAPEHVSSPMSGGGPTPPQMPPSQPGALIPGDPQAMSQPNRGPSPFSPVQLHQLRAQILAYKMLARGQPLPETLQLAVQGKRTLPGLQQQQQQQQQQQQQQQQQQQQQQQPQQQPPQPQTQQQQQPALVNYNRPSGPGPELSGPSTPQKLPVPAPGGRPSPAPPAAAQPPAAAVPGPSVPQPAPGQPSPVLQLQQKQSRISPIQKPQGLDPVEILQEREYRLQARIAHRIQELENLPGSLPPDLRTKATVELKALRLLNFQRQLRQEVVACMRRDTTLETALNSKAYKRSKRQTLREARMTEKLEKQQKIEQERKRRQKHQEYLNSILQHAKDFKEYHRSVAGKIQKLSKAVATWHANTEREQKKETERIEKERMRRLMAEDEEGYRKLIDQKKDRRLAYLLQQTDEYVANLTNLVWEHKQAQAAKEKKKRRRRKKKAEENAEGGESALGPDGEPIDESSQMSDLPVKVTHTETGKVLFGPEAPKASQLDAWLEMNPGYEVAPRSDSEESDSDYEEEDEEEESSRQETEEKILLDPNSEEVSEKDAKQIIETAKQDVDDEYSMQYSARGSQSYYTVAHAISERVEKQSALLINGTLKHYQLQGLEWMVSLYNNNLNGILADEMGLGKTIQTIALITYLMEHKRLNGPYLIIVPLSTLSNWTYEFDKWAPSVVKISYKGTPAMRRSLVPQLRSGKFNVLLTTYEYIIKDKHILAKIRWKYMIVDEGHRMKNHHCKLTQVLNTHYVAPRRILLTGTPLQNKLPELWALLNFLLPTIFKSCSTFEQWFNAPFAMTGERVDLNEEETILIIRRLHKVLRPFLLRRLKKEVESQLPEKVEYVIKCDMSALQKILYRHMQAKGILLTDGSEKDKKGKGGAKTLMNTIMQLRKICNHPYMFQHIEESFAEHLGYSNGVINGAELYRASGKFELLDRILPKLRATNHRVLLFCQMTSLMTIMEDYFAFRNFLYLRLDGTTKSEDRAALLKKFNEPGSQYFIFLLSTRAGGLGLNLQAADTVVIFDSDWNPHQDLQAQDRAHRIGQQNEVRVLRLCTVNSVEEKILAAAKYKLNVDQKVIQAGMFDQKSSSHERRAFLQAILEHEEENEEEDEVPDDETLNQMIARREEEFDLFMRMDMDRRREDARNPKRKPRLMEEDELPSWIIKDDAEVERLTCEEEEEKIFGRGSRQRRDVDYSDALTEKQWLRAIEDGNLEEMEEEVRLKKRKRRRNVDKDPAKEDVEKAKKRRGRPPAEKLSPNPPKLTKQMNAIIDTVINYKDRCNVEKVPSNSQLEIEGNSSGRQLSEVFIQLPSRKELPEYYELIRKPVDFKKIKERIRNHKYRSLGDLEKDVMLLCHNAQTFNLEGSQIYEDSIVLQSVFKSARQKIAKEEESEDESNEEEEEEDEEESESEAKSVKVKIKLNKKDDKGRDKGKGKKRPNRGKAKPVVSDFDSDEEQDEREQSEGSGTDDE
Target sequence in this assay (Q96SW2 whole entry): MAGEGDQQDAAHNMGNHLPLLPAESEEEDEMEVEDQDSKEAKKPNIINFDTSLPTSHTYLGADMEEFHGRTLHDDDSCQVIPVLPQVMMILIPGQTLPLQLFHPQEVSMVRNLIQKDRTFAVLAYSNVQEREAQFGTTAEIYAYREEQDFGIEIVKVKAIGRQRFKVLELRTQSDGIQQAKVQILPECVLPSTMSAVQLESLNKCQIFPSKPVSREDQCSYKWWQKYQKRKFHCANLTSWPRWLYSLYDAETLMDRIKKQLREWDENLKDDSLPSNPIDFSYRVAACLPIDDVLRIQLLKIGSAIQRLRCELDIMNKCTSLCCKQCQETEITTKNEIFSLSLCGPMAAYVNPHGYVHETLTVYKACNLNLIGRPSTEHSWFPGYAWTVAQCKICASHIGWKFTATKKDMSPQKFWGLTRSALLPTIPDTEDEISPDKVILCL

[2] = biological target: T1, Protein cereblon/SWI/SNF-related matrix-associated actin-dependent regulator of chromatin subfamily A member 2; assay: PROTAC activity at CRBN/SMARCA2 in human NCI-H1792 cells harboring wild type SMARCA4 assessed as induction of SMARCA2 degradation incubated for 48 hrs by immunoblot analysis; type: cell-based; in short: as §1
Target sequence in this assay (P51531 whole entry): as the sequence (P51531 whole entry) above
Target sequence in this assay (Q96SW2 whole entry): as the sequence (Q96SW2 whole entry) above

[3] = biological target: T2, Protein cereblon/SWI/SNF-related matrix-associated actin-dependent regulator of chromatin subfamily A member 4 (Homo sapiens, UniProt P51532+Q96SW2); assay: PROTAC activity at CRBN/SMARCA4 in human NCI-H1792 cells harboring wild type SMARCA4 assessed as induction of SMARCA4 degradation incubated for 24 hrs by immunoblot analysis; type: cell-based; in short: as §1
[4] = biological target: T2, Protein cereblon/SWI/SNF-related matrix-associated actin-dependent regulator of chromatin subfamily A member 4; assay: PROTAC activity at CRBN/SMARCA4 in human NCI-H1792 cells harboring wild type SMARCA4 assessed as induction of SMARCA4 degradation incubated for 48 hrs by immunoblot analysis; type: cell-based; in short: as §1
[5] = biological target: T1, Protein cereblon/SWI/SNF-related matrix-associated actin-dependent regulator of chromatin subfamily A member 2; assay: PROTAC activity at CRBN/SMARCA2 in human NCI-H1792 cells harboring wild type SMARCA4 assessed as induction of SMARCA2 degradation incubated up to 96 hrs by immunoblot analysis; type: cell-based
[6] = biological target: T1, Protein cereblon/SWI/SNF-related matrix-associated actin-dependent regulator of chromatin subfamily A member 2; assay: PROTAC activity at CRBN/SMARCA2 in human H322 cells harboring mutated SMARCA4 assessed as induction of SMARCA2 degradation incubated for 48 hrs by immunoblot analysis; type: cell-based
In short: (§2)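 SMARCA4-mutant H322, HCC515, H2030 and H2126 cells were treated as indicated. SMARCA2 was immunoblotted in RIPA lysates and quantified after normalisation to β-actin. Expression is given relative to DMSO-treated cells, and Dmax was derived by nonlinear regression.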
Target sequence in this assay (P51531 whole entry, looked up, change not shown): as the sequence (P51531 whole entry) above
Target sequence in this assay (Q96SW2 whole entry, looked up, change not shown): as the sequence (Q96SW2 whole entry) above

[7] = biological target: T1, Protein cereblon/SWI/SNF-related matrix-associated actin-dependent regulator of chromatin subfamily A member 2; assay: PROTAC activity at CRBN/SMARCA2 in human HCC515 cells harboring mutated SMARCA4 assessed as induction of SMARCA2 degradation incubated for 48 hrs by immunoblot analysis; type: cell-based; in short: as §2
Target sequence in this assay (P51531 whole entry, looked up, change not shown): as the sequence (P51531 whole entry) above
Target sequence in this assay (Q96SW2 whole entry, looked up, change not shown): as the sequence (Q96SW2 whole entry) above

[8] = biological target: T1, Protein cereblon/SWI/SNF-related matrix-associated actin-dependent regulator of chromatin subfamily A member 2; assay: PROTAC activity at CRBN/SMARCA2 in human NCI-H2030 cells harboring mutated SMARCA4 assessed as induction of SMARCA2 degradation incubated for 48 hrs by immunoblot analysis; type: cell-based; in short: as §2
Target sequence in this assay (P51531 whole entry, looked up, change not shown): as the sequence (P51531 whole entry) above
Target sequence in this assay (Q96SW2 whole entry, looked up, change not shown): as the sequence (Q96SW2 whole entry) above

[9] = biological target: T1, Protein cereblon/SWI/SNF-related matrix-associated actin-dependent regulator of chromatin subfamily A member 2; assay: PROTAC activity at CRBN/SMARCA2 in human NCI-H2126 cells harboring mutated SMARCA4 assessed as induction of SMARCA2 degradation incubated for 48 hrs by immunoblot analysis; type: cell-based; in short: as §2
Target sequence in this assay (P51531 whole entry, looked up, change not shown): as the sequence (P51531 whole entry) above
Target sequence in this assay (Q96SW2 whole entry, looked up, change not shown): as the sequence (Q96SW2 whole entry) above

[10] = (§3) Inhibition of colony formation in human NCI-H2122 cells harboring wild type SMARCA4 incubated for 9 to 14 days by crystal violet staining based assay; type: functional, cell-based
In short: (§4)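 Single cells, 0.5–2 × 10^3 per well in 6-well plates, in RPMI with 10% FBS. Grown 9–14 days in drug-containing medium, refreshed every fifth day. Fixed in 10% formalin, stained with 0.01% crystal violet. Total colony area quantified and expressed relative to DMSO. n = 3 biological replicates. IC50 ratio is wild-type over mutant.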

NCI-H2122 = assay: as §3; type: functional, cell-based; details: dose 0.001-10 µM, time 9-14 day; in short: as §4
[11] = (§5) Inhibition of colony formation in human HCC44 cells harboring wild type SMARCA4 incubated for 9 to 14 days by crystal violet staining based assay; type: functional, cell-based; in short: as §4
HCC44 = assay: as §5; type: functional, cell-based; details: dose 0.001-10 µM, time 9-14 day; in short: as §4
[12] = biological target: T1, Protein cereblon/SWI/SNF-related matrix-associated actin-dependent regulator of chromatin subfamily A member 2; assay: PROTAC activity at CRBN/SMARCA2 in human H322 cells harboring SMARCA4 mutant assessed as induction of SMARCA2 degradation at 0.1 uM in presence of pomalidomide by immunoblot analysis; type: cell-based
[13] = (§6) Inhibition of colony formation in human NCI-H1568 cells harboring SMARCA4 mutant incubated for 9 to 14 days by crystal violet staining based assay; type: functional, cell-based; in short: as §4
NCI-H1568 = assay: as §6; type: functional, cell-based; details: dose 0.001-10 µM, time 9-14 day; in short: as §4
NCI-H1693 = assay: Inhibition of colony formation in human NCI-H1693 cells harboring SMARCA4 mutant incubated for 9 to 14 days by crystal violet staining based assay; type: functional, cell-based; details: for inhibition: dose 0.001-10 µM, time 9-14 day; in short: as §4
[14] = Metabolic stability in mouse liver microsomes assessed as compound remaining by measuring fold change in absence of NADPH measured after 60 mins by LC-MS/MS analysis; type: ADME, Microsome; details: 1 h
In short: (§7)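 Microsomes at 0.5 mg protein/mL preincubated with compound for 10 min at 37 °C. The NCF60 control received 100 mM potassium phosphate buffer in place of the NADPH regenerating system and was incubated 1 h at 37 °C. Quenched with cold acetonitrile containing tolbutamide and labetalol internal standards, centrifuged, supernatant analyzed by LC-MS/MS. Fraction remaining reported.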

[15] = Metabolic stability in human liver microsomes assessed as compound remaining by measuring fold change in absence of NADPH measured after 60 mins by LC-MS/MS analysis; type: ADME, Microsome; details: 1 h; in short: as §7
[16] = AUC (0 to last) in male CD-1 (ICR) mouse at 25 mg/kg, ip measured up to 24 hrs by LC-MS/MS analysis; type: ADME, organism-based; details: in vivo
In short: (§8)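 Single 25 mg/kg dose. IP vehicle was 5% DMSO/5% solutol/90% water at 1.25 mg/mL, final pH 4.39, clear solution. Oral vehicle was 0.5% methylcellulose/0.2% Tween 80 in water, opaque suspension. Plasma sampled at 0.25, 0.5, 1, 2, 4, 8 and 24 h. Plasma protein-precipitated with internal standard in acetonitrile, then LC-MS/MS. n = 3 mice per time point, mean.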

[17] = Cmax in male CD-1 (ICR) mouse at 25 mg/kg, po measured up to 24 hrs by LC-MS/MS analysis; type: ADME, organism-based; details: in vivo; in short: as §8
[18] = Cmax in male CD-1 (ICR) mouse at 25 mg/kg, ip measured up to 24 hrs by LC-MS/MS analysis; type: ADME, organism-based; details: in vivo; in short: as §8
[19] = Half life in male CD-1 (ICR) mouse at 25 mg/kg, ip measured up to 24 hrs by LC-MS/MS analysis; type: ADME, organism-based; details: in vivo; in short: as §8
[20] = AUC (0 to last) in male CD-1 (ICR) mouse at 25 mg/kg, po measured up to 24 hrs by LC-MS/MS analysis; type: ADME, organism-based; details: in vivo; in short: as §8
[21] = AUC (0 to infinity) in male CD-1 (ICR) mouse at 25 mg/kg, ip measured up to 24 hrs by LC-MS/MS analysis; type: ADME, organism-based; details: in vivo; in short: as §8

T2 sequence (P51532 whole entry): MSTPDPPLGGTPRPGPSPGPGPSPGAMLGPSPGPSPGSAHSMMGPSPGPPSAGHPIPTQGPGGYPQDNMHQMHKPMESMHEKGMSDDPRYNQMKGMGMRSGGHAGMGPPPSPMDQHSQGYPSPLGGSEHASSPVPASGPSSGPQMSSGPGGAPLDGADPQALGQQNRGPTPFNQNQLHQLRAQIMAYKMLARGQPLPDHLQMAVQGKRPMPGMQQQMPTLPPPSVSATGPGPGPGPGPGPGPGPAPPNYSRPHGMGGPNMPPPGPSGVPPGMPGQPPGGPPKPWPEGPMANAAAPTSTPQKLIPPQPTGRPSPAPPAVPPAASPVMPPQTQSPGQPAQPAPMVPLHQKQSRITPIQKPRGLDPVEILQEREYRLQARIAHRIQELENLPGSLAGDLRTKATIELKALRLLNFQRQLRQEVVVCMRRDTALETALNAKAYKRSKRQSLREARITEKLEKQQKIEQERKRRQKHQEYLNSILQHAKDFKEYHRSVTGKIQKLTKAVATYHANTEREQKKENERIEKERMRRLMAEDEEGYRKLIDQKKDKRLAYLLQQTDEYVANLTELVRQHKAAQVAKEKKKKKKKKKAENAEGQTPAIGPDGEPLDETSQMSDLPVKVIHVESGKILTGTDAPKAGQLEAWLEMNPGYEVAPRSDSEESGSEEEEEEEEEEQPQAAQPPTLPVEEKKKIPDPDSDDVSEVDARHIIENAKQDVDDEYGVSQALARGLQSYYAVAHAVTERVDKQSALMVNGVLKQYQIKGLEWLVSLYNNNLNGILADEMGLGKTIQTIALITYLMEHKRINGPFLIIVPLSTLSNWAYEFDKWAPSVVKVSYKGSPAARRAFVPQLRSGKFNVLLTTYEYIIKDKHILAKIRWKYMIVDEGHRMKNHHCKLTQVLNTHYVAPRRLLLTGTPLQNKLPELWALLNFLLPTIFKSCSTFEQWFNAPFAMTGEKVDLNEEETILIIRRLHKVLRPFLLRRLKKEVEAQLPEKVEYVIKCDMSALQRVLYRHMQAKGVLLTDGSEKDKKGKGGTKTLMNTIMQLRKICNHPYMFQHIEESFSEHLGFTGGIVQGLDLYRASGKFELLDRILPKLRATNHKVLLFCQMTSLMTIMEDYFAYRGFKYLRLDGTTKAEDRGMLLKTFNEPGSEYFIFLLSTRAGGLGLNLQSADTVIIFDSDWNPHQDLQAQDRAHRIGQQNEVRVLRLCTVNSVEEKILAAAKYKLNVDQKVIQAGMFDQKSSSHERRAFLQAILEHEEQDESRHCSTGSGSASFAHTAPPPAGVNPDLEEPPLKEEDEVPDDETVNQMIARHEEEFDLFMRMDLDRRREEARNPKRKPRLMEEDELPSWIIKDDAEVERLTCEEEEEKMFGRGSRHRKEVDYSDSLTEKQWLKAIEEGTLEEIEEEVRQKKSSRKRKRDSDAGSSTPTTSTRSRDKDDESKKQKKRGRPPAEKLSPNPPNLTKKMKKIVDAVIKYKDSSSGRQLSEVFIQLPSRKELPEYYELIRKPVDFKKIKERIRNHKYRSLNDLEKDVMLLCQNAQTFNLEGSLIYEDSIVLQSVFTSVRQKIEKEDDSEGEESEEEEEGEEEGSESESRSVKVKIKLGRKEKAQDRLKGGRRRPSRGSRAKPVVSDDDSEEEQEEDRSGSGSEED
T2 sequence (Q96SW2 whole entry): as the sequence (Q96SW2 whole entry) above

SMILES | DC50 [1] [nM] | DC50 [2] [nM] | DC50 [3] [nM] | DC50 [4] [nM] | Activity [5] | DC50 [6] [nM] | DC50 [7] [nM] | DC50 [8] [nM] | DC50 [9] [nM] | inhibition (NCI-H2122) | IC50 [11] [nM] | inhibition (HCC44) | IC50 [13] [nM] | inhibition (NCI-H1568) | IC50 (NCI-H1693) [nM] | inhibition (NCI-H1693) | fold change (FC) [14] | fold change (FC) [15] | AUClast [16] [ng·h/mL] | Cmax [17] [ng/mL] | further results
Nc1nnc(-c2ccccc2O)cc1N1CCN(Cc2ccc(N3CCN(CCOc4cccc5c4C(=O)N(C4CCC(=O)NC4=O)C5=O)CC3)c(F)c2)CC1 (stereo unspecified) | 8.1 | 16 | 19 | 149 | Active; More Potent And Fastest Degradation Observed | 1 | 1.2 | 10.3 | 1.6 | Dose-dependent-effect | 9100 | Dose-dependent-effect | 11 | Dose-dependent-effect | 11 | Dose-dependent-effect | 0.368 | 0.501 | 19365.3 | 587 | IC50 ([10]; Homo sapiens, NCI-H2122, read-out: IC50): 9100 nM; Activity [12]: inactive; Cmax [18]: 2039.7 ng/mL; t1/2 [19]: 13 h; AUClast [20]: 4743 ng·h/mL; AUC [21]: 27108.3 ng·h/mL
Nc1nnc(-c2ccccc2O)cc1N1CCN(Cc2ccc(N3CCC(CN4CCN(c5ccc6c(c5)C(=O)N(C5CCC(=O)NC5=O)C6=O)CC4)CC3)c(F)c2)CC1 (stereo unspecified) | 69 | 60 | 135 | 381 | Active | 6.4 | 10.6 | 12.7 | 1.2 | Dose-dependent-effect | 10000 | Dose-dependent-effect | 78 | Dose-dependent-effect | 78 | Dose-dependent-effect | 0.935 | 0.33 | 23213.7 | 649.3 | IC50 ([10]; dose 0.001-10 µM, time 9-14 day): 10000 nM; Cmax [18]: 1756.3 ng/mL; t1/2 [19]: 44.8 h; AUClast [20]: 12079.3 ng·h/mL; AUC [21]: 68813 ng·h/mL

Source: ChEMBL document CHEMBL6134900 (J Med Chem, 2025)
